Mot1-301 SUMO: blocks SUMOylation pathway, rescuing yeast Mot1-301 growth. AID 2716. growth rescue, % at 18.8 µM. 320,000 tested, 1% active. S. cerevisiae Mot1-301 growth rescue, ATP luminescence, 38.5C; percent above DMSO median, 100 means doubled;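 active = every valid replicate shows activation above 250% relative to neutral control wells; inactive = the rest, any valid replicate at or below 250%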;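 note: OY570 slx delta 5 strain wells were the positive control but not used for scaling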
Cneo AK release: Cryptococcus neoformans lysis via adenylate kinase release; lysis activity, % at 15 µM; AID 651654; C. neoformans lysis, adenylate kinase release luminescence, 4 h; normalised: neutral wells 0, clomiphene wells 100; 360,000 tested, 0.2% active;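 active = mean lysis activity across replicates of at least 80%, whatever share of replicates individually reach that level; inactive = mean lysis activity below 80%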
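Assay system: Cryptococcus neoformans yeast cells / Dosing: single-point compound dose / Timing: 4 h at 37 °C static, read 1 h later / Measured by: luminescence of released adenylate kinase using an AK detection reagent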
C2C12 statin: suppression of simvastatin myotoxicity; C2C12 myotubes + simvastatin, ATP luminescence, 48 h; scaled: DMSO 0, geranylgeraniol control 100; rescue of ATP level, % at 7.49 µM; 330,000 tested, 0.78% active; AID 602340;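 active = mean ATP rescue above about 67%, or every replicate alone reaching that limit, limit read from the data, passing the limit was not always enough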;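 note: myotubes were challenged with 10 µM simvastatin during compound exposure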
Efflux pump mplx: antifungal efflux pump inhibition, Nile Red retention; S. cerevisiae Candida pump triplex; AID 485275; 330,000 tested, 0.44% active; inhibition, % at 10 µM;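 active = plate passing quality check with inhibition over a set limit, or well fluorescence over plate mean plus 4 SD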;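 note: Nile Red retained in pooled yeast measured as flow cytometry median fluorescence; 0% = buffer negative control and 100% = Enniatin B positive control; higher means more Nile Red kept so more efflux inhibition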
Yeast Mot1 SUMO: inhibits SUMO pathway, affecting Mot1-301 yeast growth | shares compounds with Mot1-301 SUMO | S. cerevisiae Mot1-301 galactose growth, ATP luminescence, 24 h; -100 = growth of slx-deleted rescue strain | growth activity, percent, % at 42 µM | 2,300 tested, under 10 active;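 active = Signal drops as the depositor expects, and the fitted half-maximal dose is no more than ten times the top valid tested dose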;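 note: more negative values mean stronger growth rescue toward the control strain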
* hit, by the source's call; / = no result given; + = active, no number; ! = a repeat was not active. The list is not random: actives were taken first. Their share in the collection is about 1.8%.

SMILES	Mot1-301 SUMO	Cneo AK release	C2C12 statin	Efflux pump mplx	Yeast Mot1 SUMO
Cc1ccc(NC(=S)NCCN(C2CCCCC2)C2CCCC2)cc1	71.2	/	/	0.0	/
C=CCn1c(-c2ccc(=O)n(Cc3ccccc3)c2)n[nH]c1=S	16.7	/	/	-0.4	/
CCn1c(SCc2nc3ccccc3[nH]2)nnc1-c1cccnc1	634.9*	/	46.9	-0.1	0.4
CC(=O)Nc1cccc2c1C(=O)N(c1ccccc1C)C2=O	518.3*	-4.8	7.7	0.0	-0.6
O=C(C[C@H]1C=C[C@@H](NC(=O)Nc2ccc(C(F)(F)F)cc2)[C@H](CO)O1)NCc1cccc(F)c1	/	6.3	0.9	/	/
C[C@H](CO)N1C[C@H](C)[C@H](CN(C)S(C)(=O)=O)Oc2cc(C#CC3CCCC3)ccc2S1(=O)=O	/	-9.0	-0.8	/	/
CCC1CCCCN1C(=O)CSc1nnc(CNC(=O)c2ccco2)o1 (centres undefined)	360.7*	-0.9	/	0.0	0.0
CCCS(=O)(=O)N1CCC(C(=O)N2CCc3ccccc3C2)CC1	396.6*	0.4	-3.7	-0.1	0.1
CS(=O)(=O)C1=NSC2=NC(=O)/C(=C\c3ccc(OS(=O)(=O)c4ccccc4)cc3)C(=N)N21	399.1*	-0.9	-30.9	0.0	0.5
C[C@H]1CCCCO[C@@H](CN(C)Cc2ccc3c(c2)OCO3)[C@@H](C)CN([C@@H](C)CO)C(=O)c2cc(N(C)C)ccc2O1	/	0.0	-18.9	/	/
CC1CCC(C(C)C)C(OC(=O)COC(=O)c2cccn2C)C1 (centres undefined)	376.7*	-1.0	13.9	0.0	0.2
CC(=O)c1ccc(N=C2SCCCN2C(=O)C2CCCC2)cc1	397.5*	/	/	0.0	0.1
CC(C)N1C(=O)C(=O)N(CC(=O)N(C)c2ccccc2)C1=O	8.2	0.2	11.0	0.0	/
CC12CCC3C(CCC4CC(O)CCC43C)C1CC(O)C2 (centres undefined)	/	-4.1	-8.0	/	/
C[C@@H]1CN([C@H](C)CO)C(=O)c2cc(-c3cccnc3)cnc2O[C@H]1CN(C)C(=O)C1CC1	/	-3.1	-6.1	/	/
COc1cc(C(=O)Oc2cc(C)[nH]c(=O)c2[N+](=O)[O-])cc(OC)c1OC	-2.0	-2.1	22.2	0.1	/
CCC(Cc1ccccc1)NC(=O)C1CCN(c2nn3c(=O)cc(C)nc3s2)CC1 (centres undefined)	408.3*	0.7	9.0	-0.1	0.2
Cc1c(C(=O)O)cc(C(C)(C)C)n1CCSCCO	1.8	-0.6	-9.6	0.0	/
CCOC(=O)C1(Cc2cccc(Cl)c2)CCCN(C(=O)CCOC)C1 (centres undefined)	389.4*	3.1	4.1	0.2	-0.1
O=C1NCN(c2ccccc2)C12CCN(c1nnnn1-c1ccccc1)CC2	-7.3	-1.3	/	0.1	/
Cc1cc(C)n(C(=O)c2ccccc2[N+](=O)[O-])n1	438.1*	/	/	0.0	0.2
CC1(C)Cc2c(cnn2-c2ccc(F)cc2)C(NC(=O)CCCN2CCCCC2=O)C1 (centres undefined)	523.1*	1.1	5.0	0.1	0.2
Cc1ccc(S(=O)(=O)N(C)CC(=O)O/N=C(\N)c2ccccn2)cc1	399.3*	/	7.3	0.2	0.7
O=C1CSc2ccccc2N1	/	1.9	4.0	/	/
CC1(C2CC2)NC(=O)N(CC(=O)Nc2cc(S(=O)(=O)N3CCCCC3)ccc2Cl)C1=O (centres undefined)	2.8	-1.5	-1.1	-0.2	/
SMILES	Mot1-301 SUMO	Cneo AK release	C2C12 statin	Efflux pump mplx	Yeast Mot1 SUMO
CCCOc1ccc(-c2c(C(=O)N/N=C/c3ccc(OCC)cc3)nnn2-c2nonc2N)cc1	-6.4	-0.1	13.1	-0.2	/
C[C@@H]1CN([C@H](C)CO)C(=O)c2cc(NC(=O)Nc3cccc4ccccc34)ccc2O[C@@H]1CN(C)S(=O)(=O)c1ccc(F)cc1	/	49.1	1.6	/	/
O=C(CSc1ncn[nH]1)Nc1cccc(S(=O)(=O)N2CCCCCC2)c1	499.1*	-1.5	/	0.1	0.0
CC(N=C(NC#N)Nc1ccncc1)C(C)(C)C (centres undefined)	798.1*!	0.8	-1.1	0.0	0.2
CCOc1ccc2nc(C(C)O)[nH]c2c1 (centres undefined)	+	-0.1	5.1	-0.1	1.1
CC(C)(C)c1ccc(Cn2nnc3c(=O)[nH]c(C4CCCN(C(=O)Cc5cccs5)C4)nc32)cc1 (centres undefined)	-2.5	0.5	60.4	0.1	/
COC(=O)C1(Cc2ccc(O)cc2)OC(=O)C(O)=C1c1ccc(O)cc1 (centres undefined)	380.6*	-2.2	7.3	-0.2	-0.4
